Data on one compound can be found in ChEMBL document CHEMBL3286239, “Synthesis and biological evaluation of novel naphthalene compounds as potential antidepressant agents” (Eur J Med Chem, 2014).

By inhibition in vivo is commonly meant the relative decrease from the control value, in per cent.

Active and inactive are the calls of the source. The calls are words filed in the database; no cut-off is given here.

For series [1], the system named is PC-12. The series is described as follows: Neurorestorative activity against H2O2-induced oxidant injury in rat PC12 cells assessed as restorative rate at 10 uM measured after 48 hrs pretreated with 200 uM H2O2 for 1 hr by MTT assay. In kind it is functional. In outline:
(§1)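 PC12 cells at 1×10^4/well in DMEM with 10% FBS and 5% horse serum for 24 h. Exposed to 200 μM H₂O₂ for 1 h, washed twice with PBS, then compound (10, 20 or 40 μM) in DMEM for 48 h. MTT 0.5 mg/ml final for 4 h, DMSO solubilization, A570. Restoration rate from absorbance relative to injured control; mean ± S.D. of six independent experiments.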
(Tetrazolium assays rely on reduction of a dye to a coloured formazan, in cell work by metabolically active cells.)

Series [2] concerns PC-12. Kind of series: Neurorestorative activity against H2O2-induced oxidant injury in rat PC12 cells assessed as restorative rate at 20 uM measured after 48 hrs pretreated with 200 uM H2O2 for 1 hr by MTT assay. In kind it is functional. The gist of the method:
as §1

For series [3], the system named is PC-12. The series is described as follows: Neurorestorative activity against H2O2-induced oxidant injury in rat PC12 cells assessed as restorative rate at 40 uM measured after 48 hrs pretreated with 200 uM H2O2 for 1 hr by MTT assay. It counts as functional. In outline: as §1
Series [4] deals with PC-12. The series is described as follows: Neuroprotective activity against rat PC12 cells assessed as protection against corticosterone- induced lesion at 1.25 uM after 1 day by MTT assay. In kind it is functional. In outline:
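Low-differentiated PC12 cells at 1×10^4/well in DMEM with 5% heat-inactivated horse serum and 10% FBS for 24 h. Then 200 μM corticosterone plus compound at 1.25 μM for 1 day. MTT 0.5 mg/ml final for 4 h, formazan in DMSO, A570. Protection rate = (A_drug − A_corticosterone)/A_corticosterone ×100; mean ± S.D. of six independent experiments.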

The test system of series [5] is PC-12. The series is described as follows: Neuroprotective activity against corticosterone- induced morphological change in rat PC12 cells assessed as decrease in shrunk axons at 1.25 uM after 24 hrs by inverted microscopic analysis. It counts as functional, cell-based. In outline: (§2)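 PC12 cells seeded at 1×10^6 cells/mL and grown 1 d. Exposed to corticosterone 0.2 mM with or without drug at 1.25 μM for 24 h. Photographed by inverted microscope in three random fields per group. Cells with shrunk axons and cycloid shape counted as injured, normal neuron-like cells counted separately, using computer-assisted image analysis.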

Series [6] concerns PC-12. Kind of series: Neuroprotective activity against corticosterone- induced morphological change in rat PC12 cells assessed as decrease in cycloid shape at 1.25 uM after 24 hrs by inverted microscopic analysis. It counts as functional, cell-based. The gist of the method:
as §2

Series [7] in a line: Cytotoxicity against human L02 cells as inhibition of cell viability at 80 uM after 24 hrs by MTT assay. It counts as cell-based. As to conditions: L02 cells, read-out: INH.
For series [8], the system named is HEK293. Kind of series: Cytotoxicity against human HEK293 cells as inhibition of cell viability at 80 uM after 24 hrs by MTT assay. As to conditions: hek293, 24 h, 80 µM. In kind it is cell-based.
For series [9], the system named is Mus musculus. The series is described as follows: Antidepressant-like activity in C57 mouse assessed as reduction in immobility time at 32 mg/kg, ip administered from day 2 to 15 measured on 2nd and 15th day 30 mins after drug challenge by forced swim test. In kind it is functional. The conditions noted are these: route intraperitoneal. The gist of the method:
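Male C57 mice (20–24 g), 10 per group. Day 1: 15 min pre-swim in a cylinder (20 cm diameter) with 15 cm water at 22–25 °C. Days 2–15: daily i.p. 32 mg/kg in 30% β-cyclodextrin. On days 2 and 15, a 6 min swim 30 min after dosing. Immobility (speed <20 mm/s) scored over the last 4 min from video. Mean ± S.D.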

The subject of series [10] is Mus musculus. Kind of series: Toxicity in C57 mouse assessed as increase in spontaneous locomotor activity at 32 mg/kg, ip for 14 days by open field test. In kind it is organism-based. Set-up: dose 32 mg/kg, route intraperitoneal. The conditions noted are these: in vivo, 336 h. The gist of the method: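 Male C57 mice (20–24 g), 10 per group, 12 h light/dark cycle, food and water ad libitum. Dosed i.p. at 32 mg/kg daily for 14 days, then total distance travelled measured in an open field arena.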

On to `COc1ccc2cccc(CCNC(=O)C3CN(C(=O)C(F)(F)F)C3)c2c1`, for which the outcome in [1], in series [2] and in series [3] was inactive. The figures for the Activity in series [4], in series [8] and in [10] were 43.5%, “Non-toxic” and 88.5%, respectively. Moreover, the inhibition entry in series [5] and in [6] was “Active” in each case. In addition, in series [7], the cytotoxicity at 24 h, 80 µM stood at 2.6%. Further, in [9], the inhibition in vivo at 32 mg/kg is 58.4%.
